{"source": "paper PMC4367188", "about": "(ACS Chemical Neuroscience, 2015)", "key": {"[1]": {"target": "CHT (Mus musculus, UniProt Q8BGY9)", "test": "choline uptake in mouse forebrain synaptosomes", "assay_type": "biochemical", "conditions": "ML352 at 300 nM in saturation choline transport assays"}, "[2]": {"target": "Adenosine A3 (Homo sapiens, UniProt P0DMS8)", "test": "Lead Profiling Screen radioligand binding"}, "[3]": {"target": "Calcium Channel N-Type (Rattus norvegicus, UniProt Q02294)", "sequence (Q02294 whole entry)": "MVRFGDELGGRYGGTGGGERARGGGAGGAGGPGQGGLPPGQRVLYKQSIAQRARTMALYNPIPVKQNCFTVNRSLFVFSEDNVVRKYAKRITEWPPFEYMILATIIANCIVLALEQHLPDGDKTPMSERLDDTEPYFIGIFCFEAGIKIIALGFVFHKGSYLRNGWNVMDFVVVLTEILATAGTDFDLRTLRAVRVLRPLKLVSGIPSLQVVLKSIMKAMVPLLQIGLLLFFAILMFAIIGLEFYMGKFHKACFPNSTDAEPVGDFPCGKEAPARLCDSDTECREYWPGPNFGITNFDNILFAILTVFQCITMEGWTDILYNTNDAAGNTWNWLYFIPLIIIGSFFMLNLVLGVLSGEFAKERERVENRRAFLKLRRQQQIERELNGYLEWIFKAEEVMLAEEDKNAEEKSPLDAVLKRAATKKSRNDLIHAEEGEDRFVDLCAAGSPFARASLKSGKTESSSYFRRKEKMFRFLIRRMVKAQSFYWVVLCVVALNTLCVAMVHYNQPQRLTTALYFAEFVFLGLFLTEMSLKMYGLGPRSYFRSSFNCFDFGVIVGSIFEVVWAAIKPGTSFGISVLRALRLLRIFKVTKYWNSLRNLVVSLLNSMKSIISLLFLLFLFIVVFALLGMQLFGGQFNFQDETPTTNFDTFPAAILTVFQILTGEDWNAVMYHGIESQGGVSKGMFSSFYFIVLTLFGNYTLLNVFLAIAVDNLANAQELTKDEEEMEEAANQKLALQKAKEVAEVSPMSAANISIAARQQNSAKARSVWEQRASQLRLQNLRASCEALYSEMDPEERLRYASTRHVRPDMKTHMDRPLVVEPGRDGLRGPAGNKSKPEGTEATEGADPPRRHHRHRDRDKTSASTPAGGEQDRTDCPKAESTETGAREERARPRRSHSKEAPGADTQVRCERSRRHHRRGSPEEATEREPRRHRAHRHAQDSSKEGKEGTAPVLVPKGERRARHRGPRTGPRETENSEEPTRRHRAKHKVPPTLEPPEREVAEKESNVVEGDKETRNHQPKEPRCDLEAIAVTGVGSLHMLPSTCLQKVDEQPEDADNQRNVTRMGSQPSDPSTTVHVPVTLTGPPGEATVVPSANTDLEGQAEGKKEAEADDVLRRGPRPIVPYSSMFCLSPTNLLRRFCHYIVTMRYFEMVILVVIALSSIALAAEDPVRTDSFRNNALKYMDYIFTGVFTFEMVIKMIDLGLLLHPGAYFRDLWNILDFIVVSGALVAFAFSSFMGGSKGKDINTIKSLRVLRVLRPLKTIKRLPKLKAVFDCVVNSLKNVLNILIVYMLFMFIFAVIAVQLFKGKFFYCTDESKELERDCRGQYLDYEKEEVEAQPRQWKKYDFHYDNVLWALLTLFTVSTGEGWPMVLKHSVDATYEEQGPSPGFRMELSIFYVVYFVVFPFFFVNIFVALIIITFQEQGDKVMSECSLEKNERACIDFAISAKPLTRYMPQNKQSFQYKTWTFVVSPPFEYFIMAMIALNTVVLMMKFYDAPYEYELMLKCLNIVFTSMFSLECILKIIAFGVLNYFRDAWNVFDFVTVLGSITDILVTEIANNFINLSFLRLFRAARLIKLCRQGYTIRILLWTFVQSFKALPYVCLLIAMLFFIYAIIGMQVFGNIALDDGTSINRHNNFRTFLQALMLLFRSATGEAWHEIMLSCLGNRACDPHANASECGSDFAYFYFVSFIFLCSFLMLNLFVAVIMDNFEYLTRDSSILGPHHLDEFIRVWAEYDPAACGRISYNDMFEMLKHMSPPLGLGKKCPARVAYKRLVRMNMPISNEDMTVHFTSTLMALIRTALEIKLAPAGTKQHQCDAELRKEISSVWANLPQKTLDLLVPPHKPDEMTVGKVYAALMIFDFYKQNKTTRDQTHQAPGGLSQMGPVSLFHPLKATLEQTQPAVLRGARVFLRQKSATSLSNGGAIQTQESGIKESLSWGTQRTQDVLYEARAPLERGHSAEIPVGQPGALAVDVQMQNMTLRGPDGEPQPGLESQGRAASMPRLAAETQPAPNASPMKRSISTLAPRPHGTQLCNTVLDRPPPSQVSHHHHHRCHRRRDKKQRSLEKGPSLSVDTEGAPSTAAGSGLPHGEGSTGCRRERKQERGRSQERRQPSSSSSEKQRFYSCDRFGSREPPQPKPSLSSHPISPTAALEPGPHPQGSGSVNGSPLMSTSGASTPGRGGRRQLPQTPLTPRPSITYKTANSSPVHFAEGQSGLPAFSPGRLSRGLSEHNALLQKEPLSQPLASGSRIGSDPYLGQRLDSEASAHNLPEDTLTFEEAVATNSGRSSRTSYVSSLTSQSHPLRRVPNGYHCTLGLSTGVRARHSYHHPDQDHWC", "test": "Lead Profiling Screen radioligand binding"}, "[4]": {"target": "T1, WT hCHT (Homo sapiens, UniProt Q9GZV3)", "T1 sequence (Q9GZV3 1-580)": "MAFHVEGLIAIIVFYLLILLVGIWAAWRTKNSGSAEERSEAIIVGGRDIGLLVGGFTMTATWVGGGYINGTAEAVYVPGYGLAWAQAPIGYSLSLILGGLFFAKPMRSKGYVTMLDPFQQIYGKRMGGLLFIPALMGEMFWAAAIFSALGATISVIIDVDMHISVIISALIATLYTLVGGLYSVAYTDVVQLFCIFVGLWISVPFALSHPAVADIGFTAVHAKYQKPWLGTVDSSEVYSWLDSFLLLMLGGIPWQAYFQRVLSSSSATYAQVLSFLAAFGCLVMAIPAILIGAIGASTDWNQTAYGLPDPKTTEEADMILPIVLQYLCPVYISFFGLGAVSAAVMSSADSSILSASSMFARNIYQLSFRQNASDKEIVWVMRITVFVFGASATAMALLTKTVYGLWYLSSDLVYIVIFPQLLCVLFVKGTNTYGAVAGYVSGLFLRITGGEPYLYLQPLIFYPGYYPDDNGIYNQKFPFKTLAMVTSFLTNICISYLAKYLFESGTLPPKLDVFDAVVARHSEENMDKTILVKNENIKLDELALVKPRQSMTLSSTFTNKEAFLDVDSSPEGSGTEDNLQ", "test": "cell-surface biotinylation, CHT surface expression in WT hCHT HEK 293 cells", "assay_type": "cell-based", "conditions": "5 μM, 15 min incubation"}, "[5]": {"tested_on": "nontransfected HEK 293 cells", "test": "[3H]choline accumulation in nontransfected HEK 293 cells", "assay_type": "cell-based, human", "conditions": "5 μM ML352; data not shown"}, "[6]": {"target": "Prostanoid EP4 (Homo sapiens, UniProt P35408)", "test": "Lead Profiling Screen radioligand binding"}, "[7]": {"tested_on": "Glutamate, NMDA, Phancyclidine", "test": "Lead Profiling Screen radioligand binding", "conditions": "10 μM ML352"}, "[8]": {"target": "P450 2C9 (Homo sapiens, UniProt P11712)"}, "[9]": {"test": "intrinsic clearance in hepatic microsomes", "assay_type": "in vitro ADME", "conditions": "human; predicted hepatic clearance from microsomal CLint"}, "[10]": {"target": "Epidermal Growth Factor (EGF) (Homo sapiens, UniProt P00533)", "test": "Lead Profiling Screen radioligand binding"}, "[11]": {"target": "Endothelin ETB (Homo sapiens, UniProt P24530)", "sequence (P24530 27-442)": "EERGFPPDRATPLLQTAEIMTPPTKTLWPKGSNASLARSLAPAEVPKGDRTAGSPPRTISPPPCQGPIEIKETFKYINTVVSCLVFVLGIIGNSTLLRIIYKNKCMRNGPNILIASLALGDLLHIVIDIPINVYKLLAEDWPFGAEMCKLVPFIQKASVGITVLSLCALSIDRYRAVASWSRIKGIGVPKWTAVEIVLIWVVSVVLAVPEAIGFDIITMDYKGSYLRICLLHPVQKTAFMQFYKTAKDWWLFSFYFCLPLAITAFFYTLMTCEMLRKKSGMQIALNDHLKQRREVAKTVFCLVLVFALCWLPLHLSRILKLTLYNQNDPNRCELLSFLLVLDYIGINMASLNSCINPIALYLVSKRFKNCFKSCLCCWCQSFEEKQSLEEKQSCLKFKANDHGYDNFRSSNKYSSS", "test": "Lead Profiling Screen radioligand binding"}, "[12]": {"target": "Transporter, Dopamine (DAT) (Homo sapiens, UniProt Q01959)", "test": "Lead Profiling Screen radioligand binding"}, "[13]": {"target": "Endothelin ETA (Homo sapiens, UniProt P25101)", "test": "Lead Profiling Screen radioligand binding"}, "[14]": {"tested_on": "GABAA, Flunitrazepam, Central", "test": "Lead Profiling Screen radioligand binding", "conditions": "10 μM ML352"}, "[15]": {"target": "AChE (Mus musculus, UniProt P21836)", "sequence (P21836 32-614)": "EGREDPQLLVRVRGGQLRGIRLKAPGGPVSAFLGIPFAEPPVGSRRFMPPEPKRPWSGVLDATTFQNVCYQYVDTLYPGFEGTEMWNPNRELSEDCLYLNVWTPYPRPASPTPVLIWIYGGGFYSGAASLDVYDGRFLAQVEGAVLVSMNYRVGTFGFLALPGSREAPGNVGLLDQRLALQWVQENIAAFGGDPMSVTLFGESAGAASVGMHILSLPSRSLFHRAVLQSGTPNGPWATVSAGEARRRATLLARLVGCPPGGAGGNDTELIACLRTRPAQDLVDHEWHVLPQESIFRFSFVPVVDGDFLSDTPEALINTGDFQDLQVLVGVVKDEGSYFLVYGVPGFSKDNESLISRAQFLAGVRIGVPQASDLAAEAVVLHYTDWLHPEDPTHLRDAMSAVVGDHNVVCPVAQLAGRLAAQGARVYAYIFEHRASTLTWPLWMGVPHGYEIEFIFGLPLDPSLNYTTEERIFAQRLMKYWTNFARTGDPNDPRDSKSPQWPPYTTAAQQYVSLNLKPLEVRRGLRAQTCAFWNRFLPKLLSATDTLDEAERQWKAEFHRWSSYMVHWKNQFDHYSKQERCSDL", "test": "AChE activity in mouse forebrain extracts", "assay_type": "biochemical", "conditions": "concentrations well above the CHT Ki"}, "[16]": {"test": "PBS solubility", "assay_type": "physicochemical", "conditions": "aqueous buffer"}, "[17]": {"target": "hERG potassium channel (Homo sapiens, UniProt Q12809)", "test": "Lead Profiling Screen radioligand binding"}, "[18]": {"target": "Muscarinic M2 (Homo sapiens, UniProt P08172)", "sequence (P08172 whole entry)": "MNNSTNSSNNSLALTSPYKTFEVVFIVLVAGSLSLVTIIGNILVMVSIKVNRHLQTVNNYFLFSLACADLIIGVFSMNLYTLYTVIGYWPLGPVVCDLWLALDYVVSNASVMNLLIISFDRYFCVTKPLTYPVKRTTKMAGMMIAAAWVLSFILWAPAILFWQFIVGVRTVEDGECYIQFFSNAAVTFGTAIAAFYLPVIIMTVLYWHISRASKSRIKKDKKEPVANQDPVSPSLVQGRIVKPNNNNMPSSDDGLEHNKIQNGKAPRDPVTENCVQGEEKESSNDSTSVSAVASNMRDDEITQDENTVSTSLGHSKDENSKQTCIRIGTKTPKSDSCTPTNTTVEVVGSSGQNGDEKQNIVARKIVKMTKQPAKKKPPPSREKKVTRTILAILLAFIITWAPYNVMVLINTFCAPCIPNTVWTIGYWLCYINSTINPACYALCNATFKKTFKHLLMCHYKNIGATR", "test": "Lead Profiling Screen radioligand binding"}, "[19]": {"target": "Transporter, Norepinephrine (NET) (Homo sapiens, UniProt P23975)", "test": "Lead Profiling Screen radioligand binding"}, "[20]": {"tested_on": "Glutamate, NMDA, Agonism", "test": "Lead Profiling Screen radioligand binding", "conditions": "10 μM ML352"}, "[21]": {"target": "Adenosine A2A (Homo sapiens, UniProt P29274)", "test": "Lead Profiling Screen radioligand binding"}, "[22]": {"target": "Histamine, H3 (Homo sapiens, UniProt Q9Y5N1)", "test": "Lead Profiling Screen radioligand binding"}, "[23]": {"target": "Bradykinin B1 (Homo sapiens, UniProt P46663)", "test": "Lead Profiling Screen radioligand binding"}, "[24]": {"target": "serotonin transporter (SERT) (Homo sapiens, UniProt P31645)", "test": "[3H]5-HT uptake in HEK293 hSERT cells", "assay_type": "cell-based", "conditions": "transfected HEK 293 cells"}, "[25]": {"target": "Bradykinin B2 (Homo sapiens, UniProt P30411)", "test": "Lead Profiling Screen radioligand binding"}, "[26]": {"target": "Opiate δ1 (OP1, DOP) (Homo sapiens, UniProt P41143)", "test": "Lead Profiling Screen radioligand binding"}, "[27]": {"test": "brain tissue distribution in Sprague-Dawley rats", "assay_type": "in vivo", "conditions": "male, rat, brain/plasma, iv, 1 mg/kg"}, "[28]": {"target": "SERT (Mus musculus, UniProt Q60857)", "test": "serotonin uptake in mouse forebrain synaptosomes", "assay_type": "biochemical", "conditions": "5 μM ML352", "how_it_was_run": "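Crude P2 synaptosomes from forebrains of male C57BL/6J mice (8–10 weeks), taken after decapitation under urethane. Incubated 10 min at 37 °C in Krebs bicarbonate buffer with 100 nM [3H]dopamine or [3H]serotonin ± test compound. Stopped on ice, rapidly filtered, counted by scintillation. Specific uptake defined with cocaine 1 μM (DAT) or citalopram 1 μM (SERT). Protein by BCA; n = 3.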"}, "[29]": {"target": "Adrenergic α1A (Rattus norvegicus, UniProt P43140)", "test": "Lead Profiling Screen radioligand binding"}, "[30]": {"target": "Adrenergic α2A (Homo sapiens, UniProt P08913)", "test": "Lead Profiling Screen radioligand binding"}, "[31]": {"target": "Dopamine D1 (Homo sapiens, UniProt P21728)", "sequence (P21728 whole entry)": "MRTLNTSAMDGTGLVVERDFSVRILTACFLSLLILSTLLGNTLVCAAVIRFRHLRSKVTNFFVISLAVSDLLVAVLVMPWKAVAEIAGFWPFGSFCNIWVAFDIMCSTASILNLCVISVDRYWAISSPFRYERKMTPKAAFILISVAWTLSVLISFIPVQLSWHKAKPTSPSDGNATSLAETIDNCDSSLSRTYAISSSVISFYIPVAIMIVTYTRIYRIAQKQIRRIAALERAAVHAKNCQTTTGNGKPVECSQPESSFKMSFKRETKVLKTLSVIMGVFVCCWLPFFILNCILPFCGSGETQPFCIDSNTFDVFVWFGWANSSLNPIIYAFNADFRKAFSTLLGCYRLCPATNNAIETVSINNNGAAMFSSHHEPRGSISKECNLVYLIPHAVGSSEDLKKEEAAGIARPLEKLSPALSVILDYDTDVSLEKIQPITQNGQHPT", "test": "Lead Profiling Screen radioligand binding"}, "[32]": {"target": "Nicotinic Acetylcholine α1, Bungarotoxin (Homo sapiens, UniProt P02708+P07510+Q07001)", "test": "Lead Profiling Screen radioligand binding"}, "[33]": {"target": "Adrenergic α1D (Homo sapiens, UniProt P25100)", "test": "Lead Profiling Screen radioligand binding"}, "[34]": {"target": "ChAT (Mus musculus, UniProt Q03059)", "sequence (Q03059 whole entry)": "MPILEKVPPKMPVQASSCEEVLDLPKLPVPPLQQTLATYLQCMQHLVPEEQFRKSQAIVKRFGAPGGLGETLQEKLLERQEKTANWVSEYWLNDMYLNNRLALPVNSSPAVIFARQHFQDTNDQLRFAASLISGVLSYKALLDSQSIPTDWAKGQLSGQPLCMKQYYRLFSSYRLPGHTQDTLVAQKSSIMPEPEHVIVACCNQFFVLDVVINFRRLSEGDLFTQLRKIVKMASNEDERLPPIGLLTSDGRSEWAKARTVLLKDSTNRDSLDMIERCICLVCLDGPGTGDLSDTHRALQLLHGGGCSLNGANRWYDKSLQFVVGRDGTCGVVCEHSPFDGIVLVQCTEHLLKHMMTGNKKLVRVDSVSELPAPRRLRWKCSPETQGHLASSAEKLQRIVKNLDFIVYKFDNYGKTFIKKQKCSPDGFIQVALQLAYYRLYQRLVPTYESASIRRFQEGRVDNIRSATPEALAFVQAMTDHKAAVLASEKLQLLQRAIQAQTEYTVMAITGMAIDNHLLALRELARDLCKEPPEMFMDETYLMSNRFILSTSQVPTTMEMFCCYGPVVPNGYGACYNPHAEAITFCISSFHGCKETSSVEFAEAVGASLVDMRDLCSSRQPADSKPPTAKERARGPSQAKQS", "test": "ChAT activity in mouse forebrain extracts", "assay_type": "biochemical", "conditions": "concentrations well above the CHT Ki"}}, "note": "Entries after “also recorded” stand apart in the source; their conditions may differ."}
{"smiles": "COc1ccc(C(=O)NCc2cc(C(C)C)no2)cc1OC1CCN(C)CC1", "note": "[ML352, N-((3-isopropylisoxazol-5-yl)methyl)-4-methoxy-3-((1-methylpiperidin-4-yl)oxy)benzamide]", "values": [{"measurement": "mode of choline uptake inhibition", "setting": "[1]", "result": "noncompetitively inhibits"}, {"measurement": "inhibition at 10 µM", "setting": "[2]", "result": 4, "unit": "%"}, {"measurement": "inhibition at 10 µM", "setting": "[3]", "result": -1, "unit": "%"}, {"measurement": "increase in steady-state hCHT surface expression", "setting": "[4]", "result": "43.4 ± 4.7 % of control"}, {"measurement": "effect on [3H]choline accumulation in nontransfected HEK 293 cells", "setting": "[5]", "result": "< 20", "unit": "%"}, {"measurement": "inhibition at 10 µM", "setting": "[6]", "result": -7, "unit": "%"}, {"measurement": "% inhibition", "setting": "[7]", "result": "–5%"}, {"measurement": "IC50", "setting": "[8]", "result": "> 30", "unit": "µM"}, {"measurement": "CLhep", "setting": "[9]", "result": 6.9, "unit": "mL/min/kg"}, {"measurement": "inhibition at 10 µM", "setting": "[10]", "result": 5, "unit": "%"}, {"measurement": "inhibition at 10 µM", "setting": "[11]", "result": -2, "unit": "%"}, {"measurement": "inhibition at 10 µM", "setting": "[12]", "result": 4, "unit": "%"}, {"measurement": "inhibition at 10 µM", "setting": "[13]", "result": -3, "unit": "%"}, {"measurement": "% inhibition", "setting": "[14]", "result": 6, "unit": "%"}, {"measurement": "inhibition of AChE", "setting": "[15]", "result": "no ability; also recorded: lacks activity; also recorded: no inhibition"}, {"measurement": "solubility", "setting": "[16]", "result": "98.2 ± 1.1", "unit": "µM"}, {"measurement": "inhibition at 10 µM", "setting": "[17]", "result": 16, "unit": "%"}, {"measurement": "inhibition at 10 µM", "setting": "[18]", "result": 12, "unit": "%"}, {"measurement": "inhibition at 10 µM", "setting": "[19]", "result": 12, "unit": "%"}, {"measurement": "% inhibition", "setting": "[20]", "result": 1, "unit": "%"}, {"measurement": "inhibition at 10 µM", "setting": "[21]", "result": 0, "unit": "%"}, {"measurement": "inhibition at 10 µM", "setting": "[22]", "result": 7, "unit": "%"}, {"measurement": "inhibition at 10 µM", "setting": "[23]", "result": 6, "unit": "%"}, {"measurement": "inhibitory activity at SERT", "setting": "[24]", "result": "lack of inhibitory activity"}, {"measurement": "inhibition at 10 µM", "setting": "[25]", "result": -3, "unit": "%"}, {"measurement": "inhibition at 10 µM", "setting": "[26]", "result": -2, "unit": "%"}, {"measurement": "Kp at […]", "setting": "[27]", "result": 0.2}, {"measurement": "inhibition of SERT", "setting": "[28]", "result": "fails to inhibit"}, {"measurement": "inhibition at 10 µM", "setting": "[29]", "result": 23, "unit": "%"}, {"measurement": "inhibition at 10 µM", "setting": "[30]", "result": 43, "unit": "%"}, {"measurement": "inhibition at 10 µM", "setting": "[31]", "result": 9, "unit": "%"}, {"measurement": "inhibition at 10 µM", "setting": "[32]", "result": 7, "unit": "%"}, {"measurement": "inhibition at 10 µM", "setting": "[33]", "result": 24, "unit": "%"}, {"measurement": "inhibition of ChAT activity", "setting": "[34]", "result": "no ability; also recorded: lacks activity; also recorded: no inhibition"}]}
